Laboratory results: ChEMBL document CHEMBL2380281, “Synthesis of proline analogues as potent and selective cathepsin S inhibitors” (Bioorg Med Chem Lett, 2013)

What was measured:
Cathepsin B = Cathepsin B (Homo sapiens, UniProt P07858); experiment: Inhibition of human cathepsin-B
How it was run: (§1)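 Human cathepsin B and K activity measured with a SensoLyte 520 cathepsin activity assay kit; LHVS as pan-cathepsin positive control.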

Cathepsin K = target: T1, Cathepsin K (Homo sapiens, UniProt P43235); experiment: Inhibition of human cathepsin-K; how it was run: as §1
T1 sequence (P43235 whole entry): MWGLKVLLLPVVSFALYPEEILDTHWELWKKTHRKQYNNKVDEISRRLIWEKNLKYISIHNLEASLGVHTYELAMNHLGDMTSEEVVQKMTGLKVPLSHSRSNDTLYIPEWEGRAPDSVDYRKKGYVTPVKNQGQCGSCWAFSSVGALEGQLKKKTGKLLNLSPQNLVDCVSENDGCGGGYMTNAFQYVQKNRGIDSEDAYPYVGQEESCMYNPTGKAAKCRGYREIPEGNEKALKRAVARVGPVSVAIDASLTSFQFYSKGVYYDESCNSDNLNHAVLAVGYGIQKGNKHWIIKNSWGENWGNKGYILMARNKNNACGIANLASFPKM

Cathepsin S = Cathepsin S (Homo sapiens, UniProt P25774); experiment: Inhibition of human cathepsin-S
Sequence of Cathepsin S (P25774 whole entry): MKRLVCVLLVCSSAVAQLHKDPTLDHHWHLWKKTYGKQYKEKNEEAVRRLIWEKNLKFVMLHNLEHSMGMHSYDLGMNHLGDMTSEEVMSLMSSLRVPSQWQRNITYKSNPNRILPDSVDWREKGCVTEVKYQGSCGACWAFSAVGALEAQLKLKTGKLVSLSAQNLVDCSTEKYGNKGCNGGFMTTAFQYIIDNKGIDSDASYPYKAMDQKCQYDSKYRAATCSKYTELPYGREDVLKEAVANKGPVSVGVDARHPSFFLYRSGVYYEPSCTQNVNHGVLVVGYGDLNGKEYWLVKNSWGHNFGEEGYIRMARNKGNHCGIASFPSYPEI

SMILES	IC50 (Cathepsin B) [nM]	IC50 (Cathepsin K) [nM]	IC50 (Cathepsin S) [nM]
CCC(NC(=O)[C@@H]1C[C@@H](S(=O)(=O)c2ccccc2)CN1C(=O)c1ccc(-c2ccccc2)cc1)C(=O)c1nc2ccccc2o1 (some centres undefined)	> 10000	> 10000	4.1
CCC(NC(=O)[C@@H]1C[C@@H](Oc2ccccc2)CN1C(C)=O)C(=O)c1nc2ccccc2o1 (some centres undefined)	–	–	> 1000
CCC(NC(=O)[C@@H]1C[C@@H](S(=O)(=O)c2ccc(F)cc2)CN1C(C)=O)C(=O)c1nc2ccccc2o1 (some centres undefined)	–	–	3.2
CCC(NC(=O)[C@@H]1C[C@@H](S(=O)(=O)c2ccccc2)CN1C(=O)c1cccnc1)C(=O)c1nc2ccccc2o1 (some centres undefined)	–	–	3.5
CCC(NC(=O)[C@@H]1C[C@@H](S(=O)(=O)c2ccccc2)CN1c1ccccc1)C(=O)c1nc2ccccc2o1 (some centres undefined)	–	–	12.4
CCC(NC(=O)[C@@H]1C[C@@H](S(=O)(=O)c2ccccc2)CN1C(=O)C(C)C)C(=O)c1nc2ccccc2o1 (some centres undefined)	–	–	2.4
CCC(NC(=O)[C@@H]1C[C@@H](S(=O)(=O)c2ccccc2)CN1S(C)(=O)=O)C(=O)c1nc2ccccc2o1 (some centres undefined)	–	–	3.5
CCC(NC(=O)[C@@H]1C[C@@H](S(=O)(=O)c2ccccc2)CN1C(=O)C(F)(F)F)C(=O)c1nc2ccccc2o1 (some centres undefined)	–	–	2.7
CC[C@@H](NC(=O)[C@@H]1C[C@@H](S(=O)(=O)c2ccccc2)CN1C(C)=O)C(=O)c1nc2ccccc2o1	–	–	4.3
CCC(NC(=O)[C@@H]1C[C@@H](S(=O)(=O)CC)CN1C(C)=O)C(=O)c1nc2ccccc2o1 (some centres undefined)	–	–	> 100
CCC(NC(=O)[C@@H]1C[C@@H](S(=O)(=O)c2ccccc2)CN1C(=O)N1CCCC1)C(=O)c1nc2ccccc2o1 (some centres undefined)	–	–	3.7
CCC(NC(=O)[C@@H]1C[C@@H](S(=O)(=O)c2ccccc2)CN1C(=O)CCOC)C(=O)c1nc2ccccc2o1 (some centres undefined)	–	–	3.3
CC(C)C[C@@H](NC(=O)N1CCOCC1)C(=O)N[C@@H](/C=C/S(=O)(=O)c1ccccc1)CCc1ccccc1	3	4	1.9
CCC(NC(=O)[C@@H]1C[C@@H](S(=O)(=O)c2ccccc2)CN1CC(C)=O)C(=O)c1nc2ccccc2o1 (some centres undefined)	–	–	45.4
CCC(NC(=O)[C@@H]1C[C@@H]([S@](=O)c2ccccc2)CN1C(C)=O)C(=O)c1nc2ccccc2o1 (some centres undefined)	–	–	83.7
